Results: the M2OR odorant receptor database

Tests used:
Details in all cases: stereoisomer not certain
UniProt E9PZ66 = target: T1, UniProt E9PZ66
T1 sequence (whole entry): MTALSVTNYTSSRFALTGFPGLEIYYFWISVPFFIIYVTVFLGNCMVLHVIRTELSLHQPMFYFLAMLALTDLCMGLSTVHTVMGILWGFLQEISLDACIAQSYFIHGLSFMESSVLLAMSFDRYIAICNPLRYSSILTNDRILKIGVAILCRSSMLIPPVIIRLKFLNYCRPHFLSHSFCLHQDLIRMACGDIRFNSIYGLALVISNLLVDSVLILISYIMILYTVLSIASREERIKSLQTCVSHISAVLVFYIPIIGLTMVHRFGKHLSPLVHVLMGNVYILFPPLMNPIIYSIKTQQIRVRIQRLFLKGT
Procedure, shortened: (§1)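 Assay methods differ from source to source, frequently being transient luciferase assays in mammalian cell lines. For each receptor–molecule pair, the label responsive (active) applies when the original authors judged the measured signal statistically different from baseline, and non-responsive (inactive) applies otherwise.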

UniProt E9Q4X7 = target: T2, UniProt E9Q4X7
T2 sequence (whole entry): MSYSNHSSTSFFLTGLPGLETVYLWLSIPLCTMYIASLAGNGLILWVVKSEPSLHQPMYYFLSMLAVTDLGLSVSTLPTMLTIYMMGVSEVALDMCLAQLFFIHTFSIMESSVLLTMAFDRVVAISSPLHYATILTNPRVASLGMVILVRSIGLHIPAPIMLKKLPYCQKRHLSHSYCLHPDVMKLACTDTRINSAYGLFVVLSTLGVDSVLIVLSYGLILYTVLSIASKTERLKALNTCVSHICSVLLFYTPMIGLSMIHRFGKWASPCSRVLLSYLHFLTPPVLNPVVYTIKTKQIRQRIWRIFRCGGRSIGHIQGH
Procedure, shortened: as §1

UniProt E9Q546 = target: T3, UniProt E9Q546
T3 sequence (whole entry): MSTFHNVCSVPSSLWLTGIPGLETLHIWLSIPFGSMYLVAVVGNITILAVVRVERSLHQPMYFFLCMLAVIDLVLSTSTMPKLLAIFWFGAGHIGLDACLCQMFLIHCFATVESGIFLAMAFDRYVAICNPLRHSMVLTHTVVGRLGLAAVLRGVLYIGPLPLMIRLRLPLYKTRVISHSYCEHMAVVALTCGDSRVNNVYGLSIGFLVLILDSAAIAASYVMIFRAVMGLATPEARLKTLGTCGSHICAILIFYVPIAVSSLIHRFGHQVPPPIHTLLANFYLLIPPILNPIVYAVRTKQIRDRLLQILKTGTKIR
Procedure, shortened: as §1

UniProt E9Q6Z7 = target: T4, UniProt E9Q6Z7
T4 sequence (whole entry): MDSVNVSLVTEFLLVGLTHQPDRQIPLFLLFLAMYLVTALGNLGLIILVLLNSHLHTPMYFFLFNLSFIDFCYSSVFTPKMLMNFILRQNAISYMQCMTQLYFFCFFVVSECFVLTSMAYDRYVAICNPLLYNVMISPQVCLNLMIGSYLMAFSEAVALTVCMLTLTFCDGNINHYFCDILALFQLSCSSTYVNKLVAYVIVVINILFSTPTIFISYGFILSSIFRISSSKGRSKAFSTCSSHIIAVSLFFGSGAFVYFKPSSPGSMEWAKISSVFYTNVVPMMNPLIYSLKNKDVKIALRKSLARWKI
Procedure, shortened: as §1

UniProt K7N609 = target: T5, UniProt K7N609
T5 sequence (whole entry): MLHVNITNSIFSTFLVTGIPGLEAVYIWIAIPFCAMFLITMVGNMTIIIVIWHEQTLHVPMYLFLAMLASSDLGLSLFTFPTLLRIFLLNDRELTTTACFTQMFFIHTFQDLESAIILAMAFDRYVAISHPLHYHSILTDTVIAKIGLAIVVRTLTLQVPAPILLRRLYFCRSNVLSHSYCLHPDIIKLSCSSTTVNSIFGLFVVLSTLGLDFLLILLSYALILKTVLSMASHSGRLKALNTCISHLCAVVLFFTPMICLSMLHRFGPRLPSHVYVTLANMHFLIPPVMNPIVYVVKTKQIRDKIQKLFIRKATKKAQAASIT
Procedure, shortened: as §1

UniProt E9Q891 = target: UniProt E9Q891
Procedure, shortened: as §1

UniProt K7N5T5 = target: UniProt K7N5T5
Procedure, shortened: as §1

Measured: odorant receptor agonist call

Chain of UniProt K7N5T5 (K7N5T5 as listed by the source): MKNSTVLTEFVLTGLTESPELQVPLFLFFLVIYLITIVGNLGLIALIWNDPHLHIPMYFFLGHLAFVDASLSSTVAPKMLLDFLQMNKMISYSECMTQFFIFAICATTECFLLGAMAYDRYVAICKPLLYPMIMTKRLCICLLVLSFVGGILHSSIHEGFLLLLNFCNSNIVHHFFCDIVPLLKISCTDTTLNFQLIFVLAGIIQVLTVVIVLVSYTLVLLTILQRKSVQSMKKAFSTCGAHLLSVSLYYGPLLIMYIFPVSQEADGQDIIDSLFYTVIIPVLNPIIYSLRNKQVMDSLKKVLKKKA
Chain of UniProt E9Q891 (E9Q891 as listed by the source): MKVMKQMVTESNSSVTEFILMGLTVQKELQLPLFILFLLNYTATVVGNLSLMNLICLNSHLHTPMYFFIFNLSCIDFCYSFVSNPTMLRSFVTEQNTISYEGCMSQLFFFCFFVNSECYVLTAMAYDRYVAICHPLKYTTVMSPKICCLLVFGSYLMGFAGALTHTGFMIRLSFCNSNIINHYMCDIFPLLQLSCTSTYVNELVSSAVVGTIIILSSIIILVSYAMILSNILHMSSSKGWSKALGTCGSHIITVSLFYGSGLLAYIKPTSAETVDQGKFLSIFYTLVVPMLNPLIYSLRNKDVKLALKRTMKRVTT

CCCCCCCCCS
not listed: UniProt E9Q891 | UniProt K7N5T5
inactive: all other assays above

O=c1ccc2ccccc2o1
active: UniProt E9Q891
inactive: UniProt E9Q546 | UniProt K7N5T5 | UniProt K7N609

CCCCCCCCC(=O)O
not listed: UniProt E9Q891 | UniProt K7N5T5
inactive: all other assays above

CCCCCC=O
not listed: UniProt E9Q891 | UniProt K7N5T5
inactive: all other assays above

CC12CCC(CC1=O)C2(C)C (stereo unspecified)
not listed: UniProt E9Q891 | UniProt K7N5T5
inactive: all other assays above

CCCCCOC(=O)CCCCC
not listed: UniProt E9Q891 | UniProt K7N5T5
inactive: all other assays above

CCC(=O)O
not listed: UniProt E9Q891 | UniProt K7N5T5
inactive: all other assays above

CC(=O)OCC=C(C)C
not listed: UniProt E9Q891 | UniProt K7N5T5
inactive: all other assays above

CCCCCCCCS
not listed: UniProt E9Q891 | UniProt K7N5T5
inactive: all other assays above

CCC(C(=O)O)c1ccccc1 (stereo unspecified)
inactive: UniProt E9Q546 | UniProt K7N609

CCCCCC1=C(C)CCC1=O
not listed: UniProt E9Q891 | UniProt K7N5T5
inactive: all other assays above
